OX1R antag-1 = human HCRTR1 antagonism | O43613 | CHO/OX1R cells, Fluo-8 calcium fluorescence, orexin A | inhibition, % at 5 µM | hit rate 0.43% among 330,000;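 active = inhibition above its plate's threshold, mean inhibition of all tested compounds on the plate plus 3 SD, cut at about 37% in these data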;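 also: 0% = orexin A challenge wells and 100% = SB-334867-A antagonist wells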
Target sequence (O43613 whole entry, looked up): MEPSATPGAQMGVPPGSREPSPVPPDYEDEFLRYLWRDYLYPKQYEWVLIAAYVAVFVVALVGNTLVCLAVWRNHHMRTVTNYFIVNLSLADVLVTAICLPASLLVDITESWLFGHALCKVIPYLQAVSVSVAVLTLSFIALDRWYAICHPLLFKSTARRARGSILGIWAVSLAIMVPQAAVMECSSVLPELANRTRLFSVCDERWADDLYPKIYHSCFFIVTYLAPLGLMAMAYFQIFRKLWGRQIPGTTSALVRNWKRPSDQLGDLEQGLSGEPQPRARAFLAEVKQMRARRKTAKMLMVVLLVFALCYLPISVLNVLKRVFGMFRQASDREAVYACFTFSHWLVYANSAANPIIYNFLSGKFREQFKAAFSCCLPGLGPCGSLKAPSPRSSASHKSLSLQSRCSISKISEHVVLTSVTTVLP
TAAR1 ag = human TAAR1 agonism | Q96RJ0 | CHO RD-HGA16 TAAR1, Fluo-8 calcium fluorescence; vehicle wells 0%, saturating PEA agonist 100% | activation, % at 3 µM | hit rate 0.99% among 360,000 | AID 624467;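 active = activation above the mean activation of all test compounds in the run plus 3 SD, cut at about 38% in these data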
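Benchmarks: low control DMSO, high control PEA (EC100); System: CHO RD-HGA16 cells carrying human TAAR1 plus Gα16; Detection: Fluo-8 fluorescence, 5 s baseline then 140 s kinetic read; Schedule: 17-24 h plating, Fluo-8 75 min 37 °C, 30 min RT; Read-out basis: % activation from peak over basal fluorescence ratio, DMSO-to-PEA scaled.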
TAAR1 antag = antagonists of human TAAR1; Q96RJ0; CHO RD-HGA16 TAAR1, Fluo-8 calcium fluorescence, antagonist; inhibition, % at 3 µM; hit rate 1.5% among 360,000;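 active = inhibition above a per-plate cutoff, the mean inhibition of test compounds on that plate plus 3 SD, cut at about 49% in these data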;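 also: 0% = DMSO plus EC80 beta-PEA response and 100% = DMSO alone without agonist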
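Test system: CHO RD-HGA16 cells bearing hTAAR1 | Reagent: β-PEA, EC80 | Compound dosing: 3 µM, single point | Schedule: Dye loading 75 min at 37 °C, then 30 min room temperature | Signal: Calcium fluorescence with Fluo-8 | Evaluation: Percent inhibition of PEA-evoked calcium signal, max/basal emission ratio | Control set: DMSO-only wells and EC80 β-PEA-stimulated wells | Repeats: Singlicate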
CHO parental Ca = counter-screen for OX1R antagonists: effect in parental CHO cells. inhibition, % at 5.6 µM. hit rate 0.63% among 330,000. parental CHO-K1, ATP-induced calcium, Fluo-8 fluorescence;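 active = inhibition above that plate's mean sample inhibition plus 3 SD, cut at about 26% in these data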;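 also: 0% = ATP-challenged DMSO wells and 100% = DMSO wells without ATP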
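Assay system: parental CHO cells; Read-out basis: percent inhibition of ATP-evoked calcium rise, normalized to controls; Benchmarks: ATP and no-ATP DMSO wells; Compound dosing: single nominal dose of 5.6 µM per compound; Signal: Fluo-8 calcium dye fluorescence; Also added: ATP as calcium-mobilizing challenge; Repeats: singlicate.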
OX1R antag-2 = antagonists of human orexin 1 receptor (OX1R). O43613. OX1R-expressing cells, FRET antagonist read-out. inhibition, % at 6.6 µM. hit rate 1.8% among 330,000; in the data active = inhibition mostly above about 38%, no sharp cut-off; inactive = mostly below about 40%;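 also: 0% = agonist challenge alone and 100% = reference antagonist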
The depositor's hits bear a star; nt = no result shown. Compounds with a hit are over-represented: about 4% of the library has one in this group of screens.

SMILES	OX1R antag-1	TAAR1 ag	TAAR1 antag	CHO parental Ca	OX1R antag-2
CSC1=NSC2=NC(=O)/C(=C/c3coc4ccc(O)cc4c3=O)C(=N)N12	47*	412*	109*	37*	12
O=[N+]([O-])c1cc(-c2ccc(/C=N\n3cnnc3)o2)cc([N+](=O)[O-])c1	-14	-1	-2	-9	69*
CC1(C)OC(C)(C)C(=N/O)/C1=N\N	nt	3	-20	nt	nt
COc1ccc(CC(=O)NC(=S)Nc2ccc(S(=O)(=O)NC(C)(C)C)cc2)cc1	23	53*	31	17	5
CCCC(=O)Nc1ccccc1-c1nnc(SCC)[nH]c1=O	11	-1	-29	-3	10
O=C(Nc1ccc(F)cc1)Nc1cnccn1	-6	12	-37	1	5
CCc1ccccc1NC(=S)N(CCN(C)C)Cc1cccs1	-6	1	-3	-1	16
CC(C)(C)c1ccc(OCCOc2ccc(C(C)(C)C)cc2NC=O)c(NC=O)c1	41*	6	43	69*	29
CCCOC(=O)c1ccc(OCC(O)CN2C(=O)NC(C)(C)C2=O)cc1 (stereo not drawn)	-7	8	-4	99*	19
CCCn1c(Nc2nc3ccccc3n2C)nc2ccccc21	-38	30	-23	-14	8
CN(CC(=O)N1CCN(Cc2ccccc2)CC1)C(=O)Cc1ccc(Cl)c(Cl)c1	-14	0	-20	-15	13
O=C(c1ccc([N+](=O)[O-])o1)N1CCCCCC1	-14	4	-15	1	28*
COc1ccc(Br)cc1/C=N/NC(=O)c1ccc(OC)c(OC)c1	-16	10	-14	-2	43*
COC(=O)COc1ccc(C(=O)Cn2c(NCCCO)nc3ccccc32)cc1	-2	0	10	-16	2
C/C(N)=C(/C#N)C(=O)CSc1nc2cc(Cl)ccc2s1	-14	8	19	-8	56*
Cc1ccc(NC(=O)CN(C)CC(=O)Nc2cccc(F)c2)cc1S(=O)(=O)N1CCCCCC1	-18	8	50*	-1	25
COc1ccc(OC(C)C(=O)Nc2ccc([N+](=O)[O-])cc2)cc1 (stereo not drawn)	-1	17	14	-9	16
O=C(Nc1ccc(NC(=O)C2CC2)cn1)c1ccccc1	-7	-1	11	-5	10
COc1ccccc1NC(=O)c1nn(-c2ccc(F)c(F)c2)ccc1=O	-9	0	9	4	21
Oc1cc(Nc2cccnc2)cc2cccnc12	-4	17	-4	-9	26
NC(=O)c1cnccn1	-4	0	5	-5	7
O=C(O)C1=CC[C@@H](c2ccc(Cl)cc2)N(S(=O)(=O)c2ccc(Cl)cc2)[C@H]1c1ccc(Br)cc1	24	0	52*	3	25
CCn1c(C)cc(C=C2C(=O)c3ccccc3C2=O)c1C	nt	2	13	nt	nt
O=C(CSc1ncnc2sc3c(c12)CCCC3)N1CCC(c2noc3ccc(F)cc23)CC1	-15	6	0	-8	6
COc1ccccc1-c1cc(C(F)(F)F)c(C#N)c(=O)[nH]1	-11	6	16	-2	10
SMILES	OX1R antag-1	TAAR1 ag	TAAR1 antag	CHO parental Ca	OX1R antag-2
N#C/C(=N/Nc1ccc(OC(F)(F)F)cc1)C(N)=S	41*	2	3	20	54*
CCN(Cc1ccccc1)S(=O)(=O)c1ccc(C(=O)N(CCCN(C)C)c2nc3cc(C)cc(C)c3s2)cc1	-27	27	24	-14	15
C#C[C@]1(O)CC[C@H]2[C@@H]3CCC4=Cc5oncc5C[C@]4(C)[C@H]3CC[C@@]21C	-27	38*	71*	31	11
COc1ccc2nc(-c3ccccc3)cc(C(=O)OCC(=O)N3CCCCC3)c2c1	-12	3	56*	-8	13
Cc1cc(C)nc(SCc2nc(N)nc(-c3ccccc3O)n2)n1	12	8	10	-13	55*
CN1c2ccccc2C(C)(C)[C@]12C=Cc1cc(O)ccc1O2	21	2	23	48*	5
CCOc1ccc(NC(=O)CN(C)C(=O)CCN2C(=O)C3CC=CCC3C2=O)cc1OCC (stereo not drawn)	-13	-1	-22	-7	1
Cc1cc(/C=C2/SC(=S)N(c3cccc(C(F)(F)F)c3)C2=O)c(C)n1-c1cccnc1	23	nt	nt	50*	25
Cc1ccccc1OCCNc1cc(N2CCCCC2)ccc1[N+](=O)[O-]	-4	6	19	37*	18
COCc1ccc(-c2c(-c3cc(OC)cc(OC)c3)oc(=O)c3cc(OC)c(OC)cc23)cc1	-32	3	38	-18	7
CC(C)CNS(=O)(=O)c1ccc(CCC(=O)O)cc1	-3	0	13	8	24
O=C(NCc1cccc(F)c1)Nc1nnc([C@@H]2C[C@H](O)[C@@H](CO)O2)s1	nt	1	-19	nt	nt
N#CCc1ccc(OCCCN2CCC(C(O)(c3ccccc3)c3ccccc3)CC2)cc1	nt	24	9	nt	nt
COc1ccc(Br)cc1C1CC(=O)N2CN(C)CSC2=C1C#N (stereo not drawn)	-16	46*	-9	-9	-1
Cc1ccc(C)c(NC(=O)CN(C)C(=O)c2ccc(S(=O)(=O)N(C)c3ccccc3)cc2)c1	-4	5	0	-15	30*
O=c1ccn(C2CC(O)C(COC(c3ccccc3)(c3ccccc3)c3ccccc3)O2)c(=O)[nH]1 (stereo not drawn)	nt	12	-7	nt	nt
O=C1c2ccc(Oc3ccc([N+](=O)[O-])cc3)cc2C(=O)N1CCCO	-18	6	-3	3	10
COc1ccc(C(C(=O)NC(C)(C)C)N(Cc2ccco2)C(=O)CCC(=O)Nc2ccccn2)cc1 (stereo not drawn)	-9	8	2	-9	-8
CC(C)Sc1nc(N)nc(-c2cccs2)c1C#N	-3	6	-1	-16	32
CCN(C(=O)COC(=O)CNS(=O)(=O)c1ccc(SC)c([N+](=O)[O-])c1)C1CCCCC1	-15	6	8	-18	53*
CCOC(=O)c1ccccc1NC(=O)COC(=O)C1CCN(S(=O)(=O)c2ccccc2C(=O)OC)CC1	-20	11	49*	-14	16
CC(=O)C1=C(C)N(Cc2ccc(Br)cc2)C(=S)NC1c1cccc(Cl)c1 (stereo not drawn)	nt	1	27	nt	nt
